Exocytosis inh: lytic granule exocytosis inhibition | TALL-104 LAMP-1 surface exposure, flow cytometry; cells stimulated with thapsigargin and PMA | inhibition, % at 10 µM | hit rate 0.66% among 360,000 | AID 651702;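 active means inhibition above about 55%, limit read from the data; inconclusive means no clear call, values can overlap the other calls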
CSN inh: inhibitors of human CSN-mediated cullin deneddylation | Q92905 | hit rate 0.38% among 360,000 | Purified CSN, SCF-Nedd8-OG deneddylation, fluorescence polarization | AID 651999 | inhibition, % at 12.5 µM;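 active means pattern-corrected inhibition above about 35%, with an unprinted fluorescence ratio check between 0.5 and 1.5, limit read from the data, passing the limit was not always enough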;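 further: 0% = enzyme with substrate and 100% = substrate without enzyme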
Target sequence (Q92905 whole entry, looked up, one chain of several): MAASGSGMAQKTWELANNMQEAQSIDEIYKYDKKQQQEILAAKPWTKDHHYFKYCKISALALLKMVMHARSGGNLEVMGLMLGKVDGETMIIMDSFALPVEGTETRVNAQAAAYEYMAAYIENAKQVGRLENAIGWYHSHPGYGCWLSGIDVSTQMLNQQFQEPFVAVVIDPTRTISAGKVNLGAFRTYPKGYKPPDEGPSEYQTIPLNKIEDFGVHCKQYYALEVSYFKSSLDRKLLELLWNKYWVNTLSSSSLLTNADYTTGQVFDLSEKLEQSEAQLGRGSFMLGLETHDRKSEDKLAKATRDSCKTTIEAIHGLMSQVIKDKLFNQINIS
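Test system: Human Csn5 produced in HEK293T cells | Compound: 12.5 µM single point | Times: 90 min, room temperature | Signal: Fluorescence polarization readout | Read-out basis: % inhibition of substrate cleavage by Csn5 | Controls: no-enzyme wells high, enzyme-with-substrate wells low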
Myeloid diff 2: myeloid differentiation induction; AID 624256; ER-HoxA9 myeloid progenitors, lysozyme-GFP differentiation, flow cytometry; calls only at 10 µM; hit rate 1% among 360,000;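 active means normalized GFP-positive differentiation at or above the plate's own cutoff, the solvent-only control mean plus 3 SD; inconclusive means no clear call, values can overlap the other calls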;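 further: cells exposed to compound for four days before flow analysis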
HNF4A DNA FP: change in binding of human HNF4 alpha to DNA. P41235. HNF4a-FITC DNA binding, fluorescence polarization, 1 h. activity change, % at 10 µM. hit rate 0.3% among 360,000; in the data active means activity change above about 30%, passing the limit was not always enough
Granule exo CP1: blocks lytic granule exocytosis | shares compounds with Exocytosis inh | TALL-104 cells, LAMP-1 externalization, flow cytometry; stimulated with PMA plus thapsigargin | inhibition, % at 10 µM | hit rate 11% among 1,500 | AID 651954; in the data active means inhibition above about 60%;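 further: 0% = stimulated vehicle wells and 100% = unstimulated wells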
* = called active by the depositor; i = inactive; ? = inconclusive; · = no result given. The list is not random: actives were taken first. Their share in the collection is about 2.2%.

SMILES	Exocytosis inh	CSN inh	Myeloid diff 2	HNF4A DNA FP	Granule exo CP1
CC(C)(C)n1nc2c(c1NC(=O)c1ccc([N+](=O)[O-])cc1)CS(=O)(=O)C2	-7.3	0.9	i	3.0	·
COC(=O)CCS(=O)(=O)c1nc(-c2ccccc2)cc(C(F)(F)F)n1	86.9*	0.7	?	-1.5	20.1
CCCCCCCCNCCS(=O)(=O)NCc1ccccc1	63.1*	-6.1	i	0.2	32.0
COc1ccc(OC)c(NC(=O)c2cccc3c2C(=O)N(C2CCCCC2)C3)c1	78.3*	-1.6	i	0.7	-13.4
COc1ccccc1Cn1c(C)c(C(=O)NCc2ccco2)sc1=O	-1.8	-2.6	i	12.3	·
COCCN(C(=O)COC(=O)CCc1ccccc1)c1c(N)n(Cc2ccccc2)c(=O)[nH]c1=O	-3.7	0.2	i	0.6	·
Cc1noc(C)c1S(=O)(=O)N(CC(=O)NCCc1ccccc1)c1ccc(C(C)C)cc1	56.2*	0.9	i	-3.4	-14.0
CN(C)/C=C\C(=C/C(=O)C(F)(F)F)Nc1ccccc1Oc1ccccc1	76.6*	5.8	i	-3.8	-1.9
COC(=O)c1ccc2nc(-c3cccc(Cl)c3)c(Cc3ccccc3OC)n2c1	0.9	5.5	i	10.0	·
Cc1ccc(C)c(NC(=O)CN(C)C(=O)c2ccc(S(=O)(=O)N3CCCCCC3)cc2)c1	-5.2	-0.2	i	-3.2	·
c1ccc(C2=NOC(c3nnc(-c4ccccc4)o3)C2)cc1 (centres undefined)	90.8*	-1.8	i	5.1	-12.9
COc1ccc(Cl)cc1N(C(=O)c1ccco1)C(C(=O)NC1CCCC1)c1ccncc1 (centres undefined)	27.2	1.6	i	3.4	·
COc1ccc(/C=C/C(=O)NCc2cccnc2)cc1	-1.9	-5.5	i	4.5	·
COC(=O)C(Cc1c[nH]c2ccccc12)NC(=O)C(=O)c1c[nH]c2ccccc12 (centres undefined)	59.0*	2.3	i	6.2	-11.7
Cc1ccccc1OC1(C)CCN(Cc2ccc(-c3ccccn3)cc2)C1 (centres undefined)	-0.5	-1.2	i	2.8	·
CCN1/C(=C2/SC(=S)NC2=O)Sc2ccccc21	-0.7	6.7	i	2.9	·
CC(C)C[C@H]1CN([C@@H](Cc2ccc(O)cc2)CN2CCC[C@@H]2CN2C(=O)C(=O)NC[C@@H]2Cc2ccccc2)C(=O)C(=O)N1CC1CCCCC1	-5.0	0.3	i	-0.5	·
Cn1c(=O)c2c(nc(SCC(=O)N3CCc4ccccc4C3)n2C)n(C)c1=O	10.6	2.8	i	-3.0	·
Cc1cc(NC(=O)CCN2CCN(C/C=C/c3ccccc3)CC2)ccc1Br	60.4*	-1.7	i	-0.4	-1.1
Cc1ccc(C)c(CN2C(=O)CSc3ccc(C(=O)NCC(C)CN4CCC(C)CC4)cc32)c1 (centres undefined)	76.9*	4.2	i	-0.2	3.8
CCNC(=O)NC(=O)CSc1ccc(S(=O)(=O)N(C)C2CCCCC2)cn1	2.5	-1.2	i	-2.1	·
N=c1c(C(=O)NCc2ccco2)cc2c(=O)n3ccccc3nc2n1Cc1ccccc1	6.5	8.7	i	-9.8	·
C[C@@H](c1ccccc1)N1C[C@@H](COCc2ccccc2)Oc2cc(N3CC[C@H](N(C)C)C3)ccc2S1(=O)=O	69.9*	1.2	i	1.6	16.5
CCOC(=O)C1(CCOc2ccccc2)CCN(Cc2ccc(O)c(OC)c2)CC1	69.9*	-0.9	i	0.9	-10.2
COCCNC(=S)N(CCc1c(C)[nH]c2ccc(F)cc12)Cc1ccco1	62.8*	-1.9	i	-4.6	-13.7
SMILES	Exocytosis inh	CSN inh	Myeloid diff 2	HNF4A DNA FP	Granule exo CP1
O=C(Nc1ccc2c(c1)OCO2)C1CCCN(c2nc3ccccc3s2)C1 (centres undefined)	62.4*	0.1	i	2.0	-13.0
CCOc1ccccc1Nc1cc(C)nc2ccc(C)cc12	80.9*	1.6	i	2.4	-6.9
Cc1nc2sc(C#N)c(N)c2c2c1CCCC2	2.7	3.3	i	-0.2	·
O=C(CCN1CCN(C(=O)c2ccccc2)CC1)c1ccc(Br)cc1	81.6*	-4.5	i	1.0	14.9
Nc1ccc(Sc2ccccc2)nc1	-0.9	-2.0	i	-0.1	·
CCN(CC)CCC(=O)N1C/C(=C/c2ccccc2)C(=O)/C(=C\c2ccccc2)C1	78.9*	7.3	?	0.3	30.0
CN(C)c1ccc(C=Nc2ccc(N(C)C)cc2)cc1	43.8	5.7	i	0.6	·
